Most compounds without a hit are left out; they make up all but 1.9% or so of the library.
Runt-SMMHC FRET: blocks binding of human RUNX1 Runt domain to CBFb-SMMHC. Q01196+Q13951. Cerulean-Runt/Venus-CBFb-SMMHC FRET ratio 530/480, 1 h. inhibition, % at 20 µM. 0.74% of 220,000 active. AID 1434;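 active means mean inhibition across duplicate retests at 20 µM reaching about 50%, limit read from the data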;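 further: 0% = DMSO wells and 100% = wells with excess untagged CBFb-SMMHC; inhibitors lower the FRET ratio by blocking Runt binding to CBFb-SMMHC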
Hck-Nef inh: human Hck-Nef kinase inhibition. P08631. Recombinant Hck-YEEI plus Nef, Z-Lyte FRET kinase assay. inhibition, % at 20 µM. 0.68% of 220,000 active;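 active means Hck-Nef kinase inhibition above about 50%, limit read from the data; inactive means inhibition below that limit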;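 further: 0% = DMSO with Hck plus Nef and 100% = Hck alone without Nef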
Target sequence (P08631 whole entry, looked up): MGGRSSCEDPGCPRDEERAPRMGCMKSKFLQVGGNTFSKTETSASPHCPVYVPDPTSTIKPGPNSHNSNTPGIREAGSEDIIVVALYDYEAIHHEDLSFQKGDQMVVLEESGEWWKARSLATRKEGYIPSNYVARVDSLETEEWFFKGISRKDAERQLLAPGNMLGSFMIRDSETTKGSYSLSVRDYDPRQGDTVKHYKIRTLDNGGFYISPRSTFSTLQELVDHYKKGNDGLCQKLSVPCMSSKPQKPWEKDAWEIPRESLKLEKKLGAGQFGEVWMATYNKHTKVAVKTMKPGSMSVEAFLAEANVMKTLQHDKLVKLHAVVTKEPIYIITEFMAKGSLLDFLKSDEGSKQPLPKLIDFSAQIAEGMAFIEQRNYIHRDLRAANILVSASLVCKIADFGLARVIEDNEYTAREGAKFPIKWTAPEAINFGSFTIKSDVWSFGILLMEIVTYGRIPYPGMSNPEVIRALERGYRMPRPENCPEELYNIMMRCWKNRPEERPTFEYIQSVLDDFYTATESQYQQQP
Runt-CBFb FRET: blocks binding of human RUNX1 Runt domain to CBFb; 0.46% of 220,000 active; AID 1496; inhibition, % at 20 µM; Cerulean-Runt/Venus-CBFb FRET ratio 530/480, 1 h;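 active means inhibition over about 50% at 20 µM in the single-dose screen, limit read from the data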;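 further: 0% = DMSO wells and 100% = excess unlabeled CBFb competitor control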
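Schedule: protein complex preformed 1 h, compound exposure 1 h, room temperature, dark; test system: Cerulean-labeled Runt domain protein; amount: 100 nM per protein; buffer or medium: Tris 50 mM pH 7.5, KCl, K2SO4, 0.01% BSA; read-out: loss of energy transfer signal; detection: FRET fluorescence; controls: 5 µM unlabeled CBFb as full-inhibition high control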
TbHK1 inh: blocks Trypanosoma brucei hexokinase 1 activity | recombinant TbHK1, G6PDH-coupled NADH A340 | inhibition, % at 10 µM | 0.11% of 220,000 active | AID 1430;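 active means inhibition of 50% or more in the single-dose primary screen; inactive means inhibition below 50%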
RanGTP-Imp inh: disruptors of Ran-importin-beta complex formation – biochemical, FRET, CFP-Ran, YFP-importin-beta, homogeneous, primary screen | cell-free CFP-Ran/YFP-importin-beta FRET ratio | inhibition, % (no concentration beside the values) | 1.1% of 300,000 active;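 active means more than half of the replicate wells show a fall in the fluorescence ratio signal beyond about 16%, limit read from the data, passing the limit was not always enough; inconclusive means exactly half of the replicate wells pass the set limit; inactive means fewer than half of replicates pass the limit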;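 further: 0% = DMSO wells and 100% = Ran loaded with GDP instead of GTP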
Runt-CBFb TRFRET: disrupts human RUNX1 Runt domain binding to CBFb; shares compounds with Runt-CBFb FRET; TR-FRET RUNX1 Runt domain-CBFb binding; inhibition, % at 20 µM; 20% of 480 active; AID 1502; in the data active means inhibition above about 40%
YIC FRET counter: counter-screen YIC FRET for RanGTP-importin-beta inhibitors | shares compounds with RanGTP-Imp inh | Purified YIC probe, intramolecular FRET ratio YFP/CFP | 40% of 1,000 active | IC50, µM;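 active means fitted half-maximal inhibitory concentration no more than tenfold above the top dose tested; inconclusive means flat fit with 30 to 70% activity, or poor fit; inactive means half-maximal concentration beyond tenfold above the top dose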
Hck-Nef confirm: Hck-Nef kinase inhibition, confirmation. calls only at 10 µM. shares compounds with Hck-Nef inh. Recombinant Hck-YEEI:Nef, Z-Lyte FRET kinase assay. 28% of 1,300 active;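 active means average inhibition of at least 50%, with Z-scores no higher than 3 in both the phospho-tyrosine peptide and fluorescence counterscreens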
* marks the source's active call; other numbers are inactive results; i = inactive; ? = inconclusive; nt = not tested or not shown; + = active, no number.

SMILES	Runt-SMMHC FRET	Hck-Nef inh	Runt-CBFb FRET	TbHK1 inh	RanGTP-Imp inh	YIC FRET counter	others
O=c1[nH]c(O)c(/C=C2/C=CC(c3cc(Cl)ccc3Cl)=N2)c(=O)[nH]1	80.2*	29.1	115.2*	16.8	37.9*	4.04*
O=c1[nH]c(=O)n(-c2cccc3ccccc23)c(O)c1/C=N/N1CCCCC1	4.9	23.9	-0.6	-6.1	3.7	nt
CC(=NCCN(C)C)c1c(O)n(Cc2ccccc2)c(=O)[nH]c1=O	-1.9	9.5	-1.1	-10.9	0.2	nt
COCCOC(=O)c1c(N)n(Cc2ccc(OC)cc2)c2nc3ccccc3nc12	105.2*	21.8	51.6*	-23.9	8.5	nt	Runt-CBFb TRFRET=30.9
COc1ccc(OC)c(N2C(=O)/C(=C/c3ccco3)C(=O)NC2=S)c1	nt	nt	nt	nt	3.1	nt
CCCNC(=O)c1c(N)n(Cc2ccco2)c2nc3ccccc3nc12	58.7*	29.0	52.4*	-14.5	93.0*	nt	Runt-CBFb TRFRET=22.7
COC(=O)c1c(C)n(Cc2ccco2)c2ccc(O)cc12	0.2	3.2	3.4	-7.4	-3.8	nt
Cc1c(OC(=O)N(C)C)ccc2c1O/C(=C\c1ccco1)C2=O	nt	nt	nt	nt	29.9*	11.7*
O=c1[nH]c(=O)n(-c2cccc3ccccc23)c(O)c1/C=N/N1CCCCCC1	0.5	14.1	0.0	-16.4	21.9*	>50
Nc1ccc(C2(c3ccc(N)cc3)CN3CCC2CC3)cc1	-1.7	1.0	0.5	-5.7	48.6*	>50
Cc1cccc(C)c1OC(=O)Cc1ccccc1	1.1	27.0	-0.9	-1.3	0.1	nt
NC(N)=N/N=C/c1ccc(N(c2ccccc2)c2ccccc2)cc1	nt	nt	nt	nt	23.1*	>50
COc1cc(OC)c2c(c1)O[C@@H](c1ccc(OC)c(OC)c1)[C@H](O)C2	nt	nt	nt	nt	5.0	nt
CC1CN(c2ccc([N+](=O)[O-])c(N3CCCCC3)c2)CCN1 (stereo unspecified)	-10.1	18.0	0.5	-12.4	1.7	nt
CCc1ccc(N2C(=O)NC(=O)/C(=C\c3cc(C)n(-c4cc(C(=O)O)cc(C(=O)O)c4)c3C)C2=O)cc1	nt	nt	nt	nt	19.2*	>50
C1CC2NCCC3NCCC(N1)N32 (stereo unspecified)	6.5	16.7	-0.2	4.8	1.7	nt
O=C(NCCO)c1nsnc1NCCCl	-6.6	10.0	55.8*	-13.5	-1.3	nt	Runt-CBFb TRFRET=25.3
Cc1cc(/C=C2\C(=O)NC(=O)N(c3ccc(F)cc3)C2=O)c(C)n1-c1ccc(C(=O)O)cc1	-9.1	18.6	8.7	-11.3	17.7*	>50
Cc1ccc(-n2c(O)c(/C=N/N3CCCCCC3)c(=O)[nH]c2=O)cc1C	1.7	-7.3	2.2	-10.7	22.1*	>50
Cc1ccc(C2(O)CN3CCC2CC3)cc1 (stereo unspecified)	nt	nt	nt	nt	1.3	nt
COCCCn1c(N)c(C(=O)OCCOC)c2nc3ccccc3nc21	116.1*	38.3	81.0*	-16.7	?	nt	Runt-CBFb TRFRET=25.0
CCOC(=O)c1c(N)n(CCCOC(=O)c2ccco2)c2nc3ccccc3nc12	116.0*	30.0	72.4*	-10.4	23.5*	23.8*	Runt-CBFb TRFRET=23.2
Oc1ccc(CC2(N3CCCC3)CCCCC2)cc1	nt	nt	nt	nt	2.8	nt
COc1ccc(CCNCc2c(OC)ccc3ccccc23)cc1	nt	nt	nt	nt	0.2	nt
O=C(O)c1[nH]c(=O)[nH]c(=O)c1F	-1.1	17.0	0.7	-7.0	5.0	nt
SMILES	Runt-SMMHC FRET	Hck-Nef inh	Runt-CBFb FRET	TbHK1 inh	RanGTP-Imp inh	YIC FRET counter	others
COc1ccc(CCNCc2ccccc2)cc1	nt	nt	nt	nt	2.9	nt
Cc1sc2nc(COC(=O)Cc3ccccc3)[nH]c(=O)c2c1C	-2.0	1.4	-3.1	5.4	20.1*	>50
FC(F)(F)c1ccc(NC2=NCCCS2)cc1	nt	nt	nt	nt	0.9	nt
COc1ccc(OC)c(N2C(=O)NC(=O)/C(=C/c3ccc([N+](=O)[O-])s3)C2=O)c1	11.1	88.8*	19.1	-12.1	0.5	nt	Hck-Nef confirm=i
C[C@]12CC[C@@H]3c4ccc(O)c(O)c4CC[C@H]3[C@@H]1CC[C@@H]2O	66.2*	nt	54.5*	nt	?	nt	Runt-CBFb TRFRET=51.9*
Cn1c(O)c(/C=N/N2CCCCC2)c(=O)[nH]c1=O	3.8	0.4	-0.6	-7.9	5.2	nt
c1ccc(C(OCCN2CCN(c3ncccn3)CC2)c2ccccc2)cc1	nt	nt	nt	nt	0.9	nt
CCOC(=O)c1c(C)n(CCOC)c2ccc(O)cc12	-0.1	1.7	-0.3	5.0	-1.2	nt
C[C@H](NC(=O)N1C[C@H]2C[C@@H](C1)c1cccc(=O)n1C2)C(=O)Nc1ccc(F)c(F)c1	nt	nt	nt	nt	-6.4	nt
CCN1C(=O)/C(=C/c2ccc3c(c2)CCN3CCCCl)C(=O)NC1=S	5.4	55.1*	7.7	10.3	24.8	nt	Hck-Nef confirm=+
Cc1cc(/C=C2\C(=O)NC(=O)N(Cc3ccco3)C2=O)c(C)n1-c1ccc(C(=O)O)cc1	-13.3	50.2*	-5.3	-10.4	4.6	nt	Hck-Nef confirm=i
